Calls of active or inactive are those of the source. No cut-off for these calls is given here.
How the values were obtained:
[1] = molecular target: T1, Muscarinic acetylcholine receptor M1 (Rattus norvegicus, UniProt P08482); assay: Displacement of [3H]QNB from muscarinic M1 receptor Wistar rat cortex synaptosomal membrane
T1 sequence (P08482 whole entry): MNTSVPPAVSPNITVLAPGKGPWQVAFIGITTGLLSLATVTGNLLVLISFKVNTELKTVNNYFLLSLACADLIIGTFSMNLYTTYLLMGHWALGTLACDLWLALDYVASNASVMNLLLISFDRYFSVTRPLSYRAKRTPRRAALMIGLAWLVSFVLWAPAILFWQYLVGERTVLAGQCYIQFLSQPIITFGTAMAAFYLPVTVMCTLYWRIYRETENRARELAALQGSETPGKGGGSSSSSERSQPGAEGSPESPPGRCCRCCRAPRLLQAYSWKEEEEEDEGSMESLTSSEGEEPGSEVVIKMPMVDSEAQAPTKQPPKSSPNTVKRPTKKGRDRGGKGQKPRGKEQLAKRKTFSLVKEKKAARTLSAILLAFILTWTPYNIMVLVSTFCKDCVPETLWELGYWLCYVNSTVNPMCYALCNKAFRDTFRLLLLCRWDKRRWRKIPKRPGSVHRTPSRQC
In short: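 Male Wistar rat cortex synaptosomal membranes were prepared in Tris–HCl 50 mmol/L pH 7.4 with 0.32 mol/L sucrose, spun at 1000g then 32,000g at 4 °C, and resuspended in 50 mmol/L phosphate buffer pH 7.4 with MgCl2. Membrane protein was incubated with 0.2 nM [3H]QNB and displacer for 2 h at 37 °C, then GF/B filtered and counted by scintillation. IC50 and Ki were obtained by curve analysis.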

Cortex = assay: Stimulation of (1,4,5)-trisphosphate formation in Wistar rat cerebral cortex relative to basal; type: functional; parameters: concentration or dose not given beside the values
In short: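 Rat cerebral cortex slices were labelled with [3H]myoinositol, then stimulated with compound at 1–500 µmol/l. Basal IP3 was measured, and acetylcholine iodide served as the reference stimulus. [3H]IP3 formed was counted by liquid scintillation. Values are mean and SD of three experiments, each run in duplicate.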

Rattus norvegicus [2] = species: Rattus norvegicus; assay: Reversal of scopolamine-induced memory loss in Wistar rat assessed as reduction of number of mistakes relative to control; type: functional
In short: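 Passive avoidance step-down task run on male Wistar rats, 200–250 g, n = 8, with scopolamine-induced memory loss. Mistakes were counted. The dose range tested was 0.05–0.2 mg/kg, and 0.1 mg/kg was used in the in vivo studies.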

Rattus norvegicus [3] = species: Rattus norvegicus; assay: Effect on scopolamine-induced spartial working memory loss in Wistar rat on Y maze assessed as alteration behavior; type: functional
In short: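 Y maze, male Wistar rats, 200–250 g. Compound plus scopolamine was given 30 min before free exploration. Arm entries were recorded visually. Alternation was scored as successive entries into all three arms over overlapping triplets. Percent alternation = actual alternations / (total entries − 2) × 100.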

Rattus norvegicus [4] = species: Rattus norvegicus; assay: Reversal of scopolamine-induced learning impairment and memory loss in Wistar rat on elevated plus maze assessed as transfer latency time on day 1 relative to control; type: functional
In short: (§1)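 Elevated plus maze, male Wistar rats. Scopolamine alone or with compound was given 30 min before a 90 s exploration, and saline 0.9% was given to controls. Transfer latency from the open-arm end to a closed arm was timed on day 1, then retested in the same animals on day 2. Mean ± SEM.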

Rattus norvegicus [5] = species: Rattus norvegicus; assay: Reversal of scopolamine-induced learning impairment and memory loss in Wistar rat on elevated plus maze assessed as transfer latency time on day 2 relative to control; type: functional; in short: as §1

SMILES | IC50 [1] [µM] | Ki [1] [µM] | Activity (Cortex) [%] | Activity (Rattus norvegicus [2]) | Activity (Rattus norvegicus [3]) [%] | Activity (Rattus norvegicus [4]) | Activity (Rattus norvegicus [5])
CN1CCC=C(C2CN(C(=S)Nc3cccc(Cl)c3)CCO2)C1 (centres undefined) | 236 | 85 | 103 | – | – | – | –
CN1CCC=C(C2CN(C(=S)Nc3ccc(F)cc3)CCO2)C1 (centres undefined) | 31 | 7 | 155 | 11 | 61 | Active | Active
CN1CCC=C(C2CN(C(=S)Nc3ccccc3Cl)CCO2)C1 (centres undefined) | 515 | 214 | 100 | – | – | 60 s | 43 s
COc1ccccc1NC(=S)N1CCOC(C2=CCCN(C)C2)C1 (centres undefined) | 362 | 98 | 100 | – | – | – | –
CN1CCC=C(C2CN(C(=S)Nc3ccccc3)CCO2)C1 (centres undefined) | 153 | 49 | 101 | – | – | – | –
CC(=O)OCC[N+](C)(C)C [ACETYLCHOLINE] | – | – | 268 | – | – | – | –
COc1ccc(NC(=S)N2CCOC(C3=CCCN(C)C3)C2)cc1 (centres undefined) | 15 | 4 | 178 | 10 | 60 | Active | Active
CN1CCC=C(C2CN(C(=S)Nc3ccccc3F)CCO2)C1 (centres undefined) | 67 | 15 | 129 | Active | 58 | – | –
CN1CCC=C(C2CN(C(=S)Nc3ccc(Cl)cc3)CCO2)C1 (centres undefined) | 1.2 | 0.31 | 216 | 10 | 64 | 34 s | 9 s
COc1cccc(NC(=S)N2CCOC(C3=CCCN(C)C3)C2)c1 (centres undefined) | 120 | 41 | 106 | Active | – | – | –
CN1CCC=C(C2CN(C(=S)Nc3ccc(Cl)cc3Cl)CCO2)C1 (centres undefined) | 112 | 31 | 116 | Active | – | – | –
